# Where a chain is given by its changes, count along the chain named.
# Tests used:
# Conditions in all cases: stereoisomer not certain
# OR2W1 (Homo sapiens) = biological target: T1, OR2W1 (Homo sapiens) (UniProt Q9Y3N9)
# T1 sequence (whole entry): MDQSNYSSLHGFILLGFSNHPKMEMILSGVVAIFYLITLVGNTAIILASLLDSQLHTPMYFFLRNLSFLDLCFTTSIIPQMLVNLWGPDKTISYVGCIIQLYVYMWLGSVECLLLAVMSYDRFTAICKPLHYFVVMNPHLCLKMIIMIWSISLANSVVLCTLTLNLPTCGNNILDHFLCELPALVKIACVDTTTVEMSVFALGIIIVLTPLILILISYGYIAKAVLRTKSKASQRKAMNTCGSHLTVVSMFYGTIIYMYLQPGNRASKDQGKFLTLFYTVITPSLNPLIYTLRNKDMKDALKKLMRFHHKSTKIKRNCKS
# Method in brief: (§1)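 Transient luciferase assays in mammalian cell lines were common, though methods varied by source. The values come from published papers and their supplementary material, with extra details from the original authors when needed. Responsive refers to a measured signal the original authors judged statistically different from baseline, and non-responsive (inactive) to the remainder.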
# OR2W1 [1] = tested on: T2, OR2W1
# T2 sequence (whole entry): T1 sequence (whole entry) with D296N
# Method in brief: as §1
# OR2W1 [2] = tested on: T3, OR2W1; remark: listed apart in the source
# T3 sequence (whole entry): T1 sequence (whole entry) with M81V
# Method in brief: as §1
# 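Note: active if original authors judged signal statistically different from baseline.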
SMILES,odorant receptor agonist call (OR2W1 (Homo sapiens)),odorant receptor agonist call (OR2W1 [1]),odorant receptor agonist call (OR2W1 [2])
CC1=CCC(C(C)C)C=C1 (stereo unspecified),active,active,inactive
CCCCCC1CCC(=O)O1 (stereo unspecified),active,active,active
CCOC(=O)C1CCCCC1,active,active,inactive
CCOC(=O)CC(C)C,active,active,inactive
CC=Cc1ccc(OC)cc1,active,active,active
CCCCCC(C)O (stereo unspecified),active,active,active
CCCCCCC1CCC(=O)O1 (stereo unspecified),active,active,active
CCCCCc1ccccn1,active,active,active
CCCC(S)CCO (stereo unspecified),active,active,inactive
CCCC(=O)OC,active,active,active
CC(=O)OCC=Cc1ccccc1,active,active,active
CC(=O)c1ccc(C)cc1,active,active,active
CSCc1ccccc1,active,active,active
COC(=O)C=Cc1ccccc1,active,active,active
O=C1Cc2ccccc2O1,inactive,–,–
CCCCCCCC1CCC(=O)O1 (stereo unspecified),active,active,active

SMILES,odorant receptor agonist call (OR2W1 (Homo sapiens)),odorant receptor agonist call (OR2W1 [1]),odorant receptor agonist call (OR2W1 [2])
CCC(C)COC(C)=O (stereo unspecified),inactive,active,active
CCCC1CCCC(=O)O1 (stereo unspecified),active,active,inactive
CCc1cccc(O)c1,active,active,inactive
CCCSSSC,active,active,active
CC(C)c1ccc(C=O)cc1,active,active,active
C=CC(O)CCCCC (stereo unspecified),active,active,active
OCCc1ccccc1,active,active,inactive
C=CC(=O)CCCCC,active,active,active
CC(=O)c1cnccn1,active,active,inactive
CCCSSCCC,active,active,inactive
CCCCCC(=O)OCC,active,active,active
CCCCCCCC(C)=O,active,active,active
CCC=CCCC=O,active,active,active
CCC=CCCOC(C)=O,active,active,active
CCCCCCO,active,active,inactive

# Source: the M2OR odorant receptor database
